# Test results taken from ChEMBL document CHEMBL1777764, “Synthesis and evaluation of 1-(1H-indol-3-yl)ethanamine derivatives as new antibacterial agents” (Bioorg Med Chem, 2011).
# How the values were obtained:
# Assay type in all cases: functional
# [1] = system: Staphylococcus aureus; experiment: Antibacterial activity against Staphylococcus aureus CIP 103428 after 18 hrs by broth microdilution method; settings: CIP 103428, 18 h
# Procedure, shortened: (§1)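 MIC by broth microdilution per ISO 20776-1:2006 and CLSI M07-A8. Inoculum 10^6 cfu/ml in Mueller-Hinton broth with compound serially diluted, final concentrations 2 to 128 ug/ml, duplicate rows, no-drug growth control. Incubation 18 h at 37 °C. MIC taken as lowest concentration giving complete inhibition of visible growth. Each compound tested at least twice.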
# [2] = system: Staphylococcus aureus; experiment: Antibacterial activity against Staphylococcus aureus ATCC 25923 after 18 hrs by broth microdilution method; settings: ATCC 25923, 18 h; procedure, shortened: as §1
# [3] = system: Staphylococcus aureus; experiment: Antibacterial activity against Staphylococcus aureus CIP 65.6 after 18 hrs by broth microdilution method; settings: CIP 65.6, 18 h; procedure, shortened: as §1
# [4] = system: Staphylococcus epidermidis; experiment: Antibacterial activity against Staphylococcus epidermidis CIP 103627 after 18 hrs by broth microdilution method; settings: CIP 103627, 18 h; procedure, shortened: as §1
# [5] = system: Streptococcus pneumoniae; experiment: Antibacterial activity against Streptococcus pneumoniae ATCC 49619 after 18 hrs by broth microdilution method; settings: ATCC 49619, 18 h
# Procedure, shortened: (§2)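 MIC by broth microdilution per ISO 20776-1:2006 and CLSI M07-A8. Inoculum 10^6 cfu/ml in Mueller-Hinton broth […]. Compound serially diluted, final 2 to 128 ug/ml, duplicate rows, no-drug growth control. Read after 18 h at 37 °C as lowest concentration fully inhibiting visible growth. At least two experiments.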
# [6] = system: Staphylococcus aureus; experiment: Antibacterial activity against Staphylococcus aureus ATCC 6538 after 18 hrs by broth microdilution method; settings: ATCC 6538, 18 h; procedure, shortened: as §1
# [7] = system: Staphylococcus aureus; experiment: Antibacterial activity against Staphylococcus aureus ATCC 9144 after 18 hrs by broth microdilution method; settings: ATCC 9144, 18 h; procedure, shortened: as §1
# [8] = system: Streptococcus pneumoniae; experiment: Antibacterial activity against Streptococcus pneumoniae ATCC 6303 after 18 hrs by broth microdilution method; settings: ATCC 6303, 18 h; procedure, shortened: as §2
# [9] = system: Staphylococcus aureus; experiment: Antibacterial activity against methicillin-resistant Staphylococcus aureus ATCC 33592 after 18 hrs by broth microdilution method; settings: ATCC 33592, 18 h
# Procedure, shortened: (§3)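 Broth microdilution following ISO 20776-1:2006 and CLSI M07-A8, in Mueller-Hinton broth. Inoculum was 10^6 cfu/ml, with compound serial dilutions spanning 2 to 128 ug/ml and a compound-free growth control well. Plates were incubated 18 h at 37 °C. MIC was the lowest concentration giving complete inhibition of visible growth. Each compound was tested at least twice.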
# [10] = system: Staphylococcus epidermidis; experiment: Antibacterial activity against Staphylococcus epidermidis CIP 81.55 after 18 hrs by broth microdilution method; settings: CIP 81.55, 18 h; procedure, shortened: as §1
# [11] = system: Staphylococcus aureus; experiment: Antibacterial activity against vancomycin intermediate Staphylococcus aureus […] after 18 hrs by broth microdilution method; procedure, shortened: as §3
# [12] = system: Staphylococcus aureus; experiment: Antibacterial activity against methicillin-resistant Staphylococcus aureus CIP 65.25 after 18 hrs by broth microdilution method; settings: CIP 65.25, 18 h; procedure, shortened: as §3
# [13] = system: Staphylococcus aureus; experiment: Antibacterial activity against Staphylococcus aureus ATCC 29213 after 18 hrs by broth microdilution method; settings: ATCC 29213, 18 h; procedure, shortened: as §1
# [14] = system: Staphylococcus epidermidis; experiment: Antibacterial activity against Staphylococcus epidermidis ATCC 12228 after 18 hrs by broth microdilution method; settings: ATCC 12228, 18 h; procedure, shortened: as §1
SMILES,MIC [1] [µg/mL],MIC [2] [µg/mL],MIC [3] [µg/mL],MIC [4] [µg/mL],MIC [5] [µg/mL],MIC [6] [µg/mL],MIC [7] [µg/mL],MIC [8] [µg/mL],MIC [9] [µg/mL],MIC [10] [µg/mL],MIC [11] [µg/mL],MIC [12] [µg/mL],MIC [13] [µg/mL],MIC [14] [µg/mL]
CC(C)(C)OC(=O)NCC(c1c[nH]c2ccccc12)N(O)Cc1ccccc1 (stereo not given),> 128,> 128,> 128,> 128,> 128,> 128,> 128,> 128,> 128,> 128,> 128,> 128,> 128,> 128
CC(C)(C)OC(=O)NCC(NO)c1c[nH]c2ccc(Br)cc12 (stereo not given),32,32,32,64,–,32,32,–,–,64,–,–,32,64
CC(NO)c1c[nH]c2ccc(Br)cc12 (stereo not given),64,64,64,64,–,64,64,–,–,64,–,–,64,64
CC(c1c[nH]c2ccc(F)cc12)N(O)Cc1ccccc1 (stereo not given),> 128,> 128,> 128,> 128,> 128,> 128,> 128,> 128,> 128,> 128,> 128,> 128,> 128,> 128
CC(c1c[nH]c2ccc(Cl)cc12)N(O)Cc1ccccc1 (stereo not given),> 128,> 128,> 128,> 128,> 128,> 128,> 128,> 128,> 128,> 128,> 128,> 128,> 128,> 128
CC(C)(C)OC(=O)NCC(c1c[nH]c2ccc(F)cc12)N(O)Cc1ccccc1 (stereo not given),> 128,> 128,> 128,> 128,> 128,> 128,> 128,> 128,> 128,> 128,> 128,> 128,> 128,> 128
CC(C)CC(c1c[nH]c2ccc(F)cc12)N(O)Cc1ccccc1 (stereo not given),64,64,64,64,128,64,64,128,128,64,128,128,64,64
CC(C)(C)OC(=O)NCC(NO)c1c[nH]c2ccc(F)cc12 (stereo not given),> 128,> 128,> 128,> 128,–,> 128,> 128,–,–,> 128,–,–,> 128,> 128
CC(C)CC(c1c[nH]c2ccc(Br)cc12)N(O)Cc1ccccc1 (stereo not given),> 128,> 128,> 128,> 128,> 128,> 128,> 128,> 128,> 128,> 128,> 128,> 128,> 128,> 128
CC(c1c[nH]c2ccc(I)cc12)N(O)Cc1ccccc1 (stereo not given),> 128,> 128,> 128,> 128,> 128,> 128,> 128,> 128,> 128,> 128,> 128,> 128,> 128,> 128
CC(C)(C)OC(=O)NCC(NO)c1c[nH]c2cccc(Br)c12 (stereo not given),128,128,128,128,–,128,128,–,–,128,–,–,128,128
CC(C)CC(c1c[nH]c2ccc(Cl)cc12)N(O)Cc1ccccc1 (stereo not given),> 128,> 128,> 128,> 128,> 128,> 128,> 128,> 128,> 128,> 128,> 128,> 128,> 128,> 128
CC(C)(C)OC(=O)NCC(NO)c1c[nH]c2ccc(I)cc12 (stereo not given),32,32,32,64,–,32,32,–,–,64,–,–,32,64
CC(C)(C)OC(=O)NCC(NO)c1c[nH]c2cc(F)ccc12 (stereo not given),> 128,> 128,> 128,> 128,–,> 128,> 128,–,–,> 128,–,–,> 128,> 128
CC(NO)c1c[nH]c2ccccc12 (stereo not given),128,128,128,64,–,128,128,–,–,64,–,–,128,64
CC(NO)c1c[nH]c2ccc(F)cc12 (stereo not given),64,64,64,64,–,64,64,–,–,64,–,–,64,64
CC(C)(C)OC(=O)NCC(c1c[nH]c2cc(F)ccc12)N(O)Cc1ccccc1 (stereo not given),> 128,> 128,> 128,> 128,> 128,> 128,> 128,> 128,> 128,> 128,> 128,> 128,> 128,> 128
CC(C)(C)OC(=O)NCC(NO)c1c[nH]c2ccccc12 (stereo not given),> 128,> 128,> 128,> 128,–,> 128,> 128,–,–,> 128,–,–,> 128,> 128
CC(C)(C)OC(=O)NCC(NO)c1c[nH]c2ccc(Cl)cc12 (stereo not given),64,64,64,64,–,64,64,–,–,64,–,–,64,64
CC(C)CC(c1c[nH]c2ccc(I)cc12)N(O)Cc1ccccc1 (stereo not given),> 128,> 128,> 128,> 128,> 128,> 128,> 128,> 128,> 128,> 128,> 128,> 128,> 128,> 128
CC(C)(C)OC(=O)NCC(NO)c1c[nH]c2cc(Cl)ccc12 (stereo not given),128,128,128,> 128,–,128,128,–,–,> 128,–,–,128,> 128
CC(C)(C)OC(=O)NCC(NO)c1c[nH]c2cc(Br)ccc12 (stereo not given),64,64,64,64,–,64,64,–,–,64,–,–,64,64
CC(c1c[nH]c2ccccc12)N(O)Cc1ccccc1 (stereo not given),128,128,128,64,–,128,128,–,–,64,–,–,128,64
CC(c1c[nH]c2ccc(Br)cc12)N(O)Cc1ccccc1 (stereo not given),> 128,> 128,> 128,> 128,> 128,> 128,> 128,> 128,> 128,> 128,> 128,> 128,> 128,> 128
CC(C)(C)OC(=O)NCC(c1c[nH]c2cccc(Br)c12)N(O)Cc1ccccc1 (stereo not given),> 128,> 128,> 128,> 128,> 128,> 128,> 128,> 128,> 128,> 128,> 128,> 128,> 128,> 128
